Laboratory results reported in ChEMBL document CHEMBL1135862, “Bioactive 4-substituted-6-methyl-2-pyrones with promising cytotoxicity against A2780 and K562 cell lines” (Bioorg Med Chem Lett, 2002).
pIC50: −log10 of the molar value.

Tests used:
A2780 = test: Inhibitory concentration in vitro for cytotoxic activity against A 2780 human ovarian carcinoma cells; type: functional, cell-based
Summary of the method: (§1)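 MTT assay in 96-well plates, seeding 400–1000 cells/well. Cells recover 24 h, then drug in medium is added, three wells per dose. Incubate 5 days at 37 °C in 5% CO₂. Add MTT (3 mg/mL) for 3 h, dissolve formazan in DMSO, read at 540 nm minus 620 nm. Percent growth inhibition per dose comes from duplicate experiments, reported as mean and SD; IC50 is derived from these.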

Bacillus subtilis [1] = test: Antimicrobial activity against Bacillus subtilis after 96 hr incubation; type: functional; design: concentration or dose not given beside the values
Summary of the method: (§2)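 Agar diffusion on cellulose disks loaded with 200 µg compound each. Bacteria read after 96 h, yeasts after 48 h. Activity is recorded as the radius in mm, or percent, of the inhibition zone. Squalestatin S1 (200 µg/disk) served as control in the yeast assay.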

Candida albicans [2] = test: Anti fungal activity against Candida albicans after 48 hr incubation; type: functional; design: concentration or dose not given beside the values; summary of the method: as §2
Candida albicans [3] = test: Antimicrobial activity against Candida albicans after 48 hr incubation; type: functional; summary of the method: as §2
Escherichia coli [4] = test: Antimicrobial activity against Escherichia coli after 96h incubation; type: functional; summary of the method: as §2
Escherichia coli [5] = test: Antimicrobial activity against the Escherichia coli after 96 hr incubation; type: functional; design: concentration or dose not given beside the values; summary of the method: as §2
K562 = test: Inhibitory concentration in vitro for cytotoxic activity against K 562 human chronic myelogenous leukemia cells; type: functional, cell-based; summary of the method: as §1
[6] = system: Schizosaccharomyces pombe; test: (§3) Antimicrobial activity against Schizosaccharomyces pombe after 48 hr incubation; type: functional; design: concentration or dose not given beside the values; summary of the method: as §2
[7] = system: Schizosaccharomyces pombe; test: as §3; type: functional; summary of the method: as §2
Saccharomyces cerevisiae [8] = test: Antimicrobial activity against Saccharomyces cerevisiae after 48 hr incubation; type: functional; summary of the method: as §2
Staphylococcus aureus [9] = test: The compound was evaluated for anti microbial activity against Staphylococcus aureus after 96 hr incubation; type: functional; design: concentration or dose not given beside the values; summary of the method: as §2
Staphylococcus aureus [10] = test: Antimicrobial activity against Staphylococcus aureus after 96h incubation; type: functional; summary of the method: as §2
Saccharomyces cerevisiae [11] = test: Compound was evaluated for anti fungal activity against Saccharomyces cerevisiae after 48 hr incubation; type: functional; summary of the method: as §2
Bacillus subtilis [12] = test: Antimicrobial activity against Bacillus subtilis after 96h incubation; type: functional; summary of the method: as §2
[13] = system: Schizosaccharomyces pombe; test: The compound was evaluated for antimicrobial activity against Schizosaccharomyces pombe after 48 hr incubation; type: functional; summary of the method: as §2

SMILES	pIC50 (A2780)	Inhibition (Bacillus subtilis [1]) [%]	Inhibition (Candida albicans [2]) [%]	Inhibition (Candida albicans [3]) [mm]	Inhibition (Escherichia coli [4]) [mm]	Inhibition (Escherichia coli [5]) [%]	pIC50 (K562)	Inhibition [6] [%]	Inhibition [7] [mm]	Inhibition (Saccharomyces cerevisiae [8]) [mm]	Inhibition (Staphylococcus aureus [9]) [%]	Inhibition (Staphylococcus aureus [10]) [mm]	Inhibition (Saccharomyces cerevisiae [11]) [%]	Inhibition (Bacillus subtilis [12]) [mm]	Inhibition [13]
C#Cc1cc(C)oc(=O)c1	5.51	19.3	40.9	36	16	18.2	5.70	45.5	40	40	34.1	30	45.4	17	–
CCc1cc(C)oc(=O)c1	< 4.30	–	–	0	21	23.8	< 4.30	–	–	0	–	0	–	0	0 radii mm-1
CCCCCC#Cc1cc(C)oc(=O)c1	5.54	21.6	25	22	19	21.6	4.95	56.8	50	0	23.9	21	–	19	–
CCCC#Cc1cc(C)oc(=O)c1	5.32	20.5	12.5	11	22	25	4.75	32.9	29	0	23.9	21	–	18	–
CCCCCCCc1cc(C)oc(=O)c1	4.38	18.2	18.2	16	17	19.3	4.54	–	30	5	15.9	14	5.7	16	34.1%
CCCCC/C=C/c1cc(C)oc(=O)c1	< 4.30	20.5	23.9	21	18	20.5	< 4.30	38.6	34	0	19.3	17	–	18	–
CCCCCC/C=C/c1cc(C)oc(=O)c1	< 4.30	20.5	22.7	20	20	22.7	< 4.30	32.9	29	0	20.5	18	–	18	–
